IMP-1 inhibitor = blocks Pseudomonas aeruginosa IMP-1 metallo-beta-lactamase | purified IMP-1, nitrocefin hydrolysis, epi-absorbance fluorescence | inhibition, % at 5.6 µM | 290,000 compounds, 0.45% hits;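 active means inhibition above the mean plus 3 SD of all compounds in the same screening run, cut at about 4.5% in these data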;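 further: 0% = IMP-1 with DMSO and 100% = DMSO wells lacking enzyme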
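System: purified recombinant IMP-1 beta-lactamase. Medium: Zinc- and detergent-supplemented HEPES buffer, pH 7.1. Compound: one 5.6 µM dose […]. Schedule: 15 min preincubation plus 25 min reaction at 25 °C. Technique: Epi-absorbance fluorescence, 480 nm excitation, 530 nm emission.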
VIM-2 inhibitor = inhibitors of Pseudomonas aeruginosa VIM-2 metallo-beta-lactamase; AID 1527; 290,000 compounds, 0.89% hits; inhibition, % at 5.6 µM; purified VIM-2, nitrocefin hydrolysis, epi-absorbance fluorescence;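 active means inhibition above the mean of all tested compounds plus 3 SD, cutoff set per screening run, cut at about 7.5% in these data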;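 further: red hydrolysis product quenches plate fluorescence so inhibitors raise well fluorescence; 0% = enzyme with DMSO and 100% = DMSO without enzyme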
proCasp3 act = procaspase-3 (human) activation; P42574; activation, % at 8.5 µM; recombinant procaspase-3 D3A, Ac-DEVD-pNA absorbance 405 nm; 330,000 compounds, 0.11% hits;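 active means activation above the mean of all tested compounds plus 3 SD, cut at about 21% in these data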;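 further: 0% = DMSO alone and 100% = DMSO wells spiked with extra 5 µM PC-3 D3A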
Target sequence (P42574 whole entry D9A/D28A/D175A): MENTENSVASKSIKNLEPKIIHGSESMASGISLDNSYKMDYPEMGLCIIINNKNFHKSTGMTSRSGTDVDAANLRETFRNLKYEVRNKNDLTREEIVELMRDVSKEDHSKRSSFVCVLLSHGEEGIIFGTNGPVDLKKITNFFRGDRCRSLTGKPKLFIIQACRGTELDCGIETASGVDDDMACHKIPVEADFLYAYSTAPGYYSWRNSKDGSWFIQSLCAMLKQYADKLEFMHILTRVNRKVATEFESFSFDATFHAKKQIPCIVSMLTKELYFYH
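Assay system: Autoprocessing-dead procaspase-3 D3A mutant enzyme; also added: Ac-DEVD-pNA; doses: one concentration, 8.5 µM nominal, 0.8% DMSO; times: 1 h compound preincubation, 2 h substrate hydrolysis at 25 °C; technique: 405 nm absorbance of p-nitroaniline, reads at 0 and 120 min; measure: % activation between DMSO and enzyme-spiked controls; repeats: single replicate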
procasp7 counter = counter-screen for procaspase-3 activators: activators of human procaspase-7 | recombinant procaspase-7, Ac-DEVD-pNA absorbance 405 nm; D23A/D198A/D206A triple mutant, cannot self-cleave; scale: DMSO 0, 5 µM enzyme 100 | activation, % at 8.5 µM | 330,000 compounds, 0.093% hits | AID 463210;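 active means percent activation above the screen-wide mean plus 3 SD, cut at about 25% in these data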
Target sequence (P55210 whole entry D23A/D198A/D206A): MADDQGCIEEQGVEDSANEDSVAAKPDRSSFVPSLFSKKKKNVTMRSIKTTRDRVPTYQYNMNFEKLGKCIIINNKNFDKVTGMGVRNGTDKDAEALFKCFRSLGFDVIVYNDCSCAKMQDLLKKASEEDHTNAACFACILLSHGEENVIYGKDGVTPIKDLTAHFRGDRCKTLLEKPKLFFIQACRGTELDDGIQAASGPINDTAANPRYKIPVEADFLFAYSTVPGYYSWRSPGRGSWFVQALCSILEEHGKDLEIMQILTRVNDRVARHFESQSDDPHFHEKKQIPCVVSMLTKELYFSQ
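Replicates: singlicate. Assay system: Procaspase-7 triple mutant (PC-7 D3A). Signal: 405 nm absorbance of p-nitroaniline. Times: 1 h preincubation, 2 h reaction. Buffer or medium: Zinc-free HEPES pH 7.4 with 300 mM NaCl, 0.01% Triton X-100. Also added: DEVD-pNA substrate. Benchmarks: DMSO wells as 0%, DMSO with 5 µM added PC-7 as 100%.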
Neddylation inh = blocks human cullin neddylation. P61081+Q13564. TR-FRET cullin neddylation, biochemical. 360,000 compounds, 0.58% hits. calls only at 25 µM. AID 651699; in the data active means inhibition above about 36%
PolyA inhibitor = yeast polyadenylation inhibition | activity score, % at 12 µM | S. cerevisiae SKY197-pL101 polyadenylation reporter, beta-gal luminescence; efflux-impaired pdr1/pdr3 knockout yeast; score 100 = 6 SD above DMSO | 300,000 compounds, 0.02% hits;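 active means lowest replicate activity score at least 50, where 100 means six control SD above control mean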;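 further: yeast exposed to compound for 9 h at 30 °C; higher score means more reporter readthrough which indicates perturbed polyadenylation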
An asterisk follows results filed as active; i = inactive; x = not tested or not shown; + = active, no number. Compounds with a hit are over-represented: about 1.7% of the library has one in this group of screens.

SMILES	IMP-1 inhibitor	VIM-2 inhibitor	proCasp3 act	procasp7 counter	Neddylation inh	PolyA inhibitor
O=c1cc(CN2CCN(Cc3ccccc3)CC2)c2cc3c(cc2o1)CCC3	1	7.7*	-4	1	i	12
Cc1nc2ccc(C(=O)NCc3ccc4c(c3)OCO4)cc2s1	-5	-2	3	0	i	112*
C=CCNC(=O)Nc1ccc2oc(C)nc2c1	-2	0	-14	-17	i	17
CCOC(=O)NC(NC(=S)Nc1ccc(OCC)cc1)C(Cl)(Cl)Cl (stereo unspecified)	-5	-2	3	-7	i	-1
O=C(NCCCN1CCOCC1)c1cc2nc(-c3ccco3)cc(C(F)(F)F)n2n1	-2	12*	3	6	x	-6
O=C(c1ccccc1)c1cccs1	-2	-2	2	-2	i	1
Cc1cc(=O)[nH]c(-n2[nH]c3c(c2=O)CCCC3)n1	14*	1	2	10	i	9
N#Cc1c(N)c(C#N)c(-c2ccc3c(c2)OCO3)c2c1CCCC2	x	x	5	2	i	-4
COc1ccc(C(=O)Nc2nnc(SCC(=O)NCc3ccco3)s2)c(OC)c1	-1	11*	-4	3	i	19
COc1cc(/C=C2/CC/C(=C/c3ccc(O)c(OC)c3)C2=O)ccc1O	0	1	-4	-18	i	61*
O=[N+]([O-])c1nn(-c2ccc(Cl)cc2)n(O)c1=NCc1ccccc1	-1	2	11	6	i	-3
S=c1[nH]nc2ccc3ccccc3n12	x	x	x	x	+	x
COc1ccc(-n2nc3c(N4CCC(C(=O)NCCc5ccccc5C)CC4)nnc(C)c3c2C)cc1	-3	-2	3	-1	i	3
COCCCn1c(SCC(=O)NC(C)(C)C)nnc1-c1cccs1	-1	0	-1	4	i	7
CCOC(=O)c1ccc(NC(=O)c2cc3ccccc3o2)cc1	-3	-3	-4	11	i	-5
COCCC(=O)N1CCCC(C(=O)c2ccccc2SC)C1 (stereo unspecified)	19*	-2	-1	-12	i	-1
CCCNCC(O)Cn1c2ccccc2n2c(=O)cc(C)c(C#N)c12 (stereo unspecified)	0	8.5*	8	7	i	5
O=C(NN1C(=O)C2C3C=CC(C4CC34)C2C1=O)c1ccc(Cl)c(Cl)c1 (stereo unspecified)	-3	-3	0	6	i	-5
COc1cc(NC(=O)CSc2ncnc3c2cnn3Cc2ccccc2)cc(OC)c1	4.5*	-1	2	4	i	10
COc1ccc(-c2cc(C(=O)OCC(=O)N(C)C)c3ccccc3n2)cc1	4.7*	1	-3	4	i	-8
CCC(=O)Nc1nnc(-c2ccncc2)s1	-2	1	11	3	+	x
COc1ccc(CC(=O)Nc2nc(-c3ccncc3)cs2)cc1	6.7*	-3	-14	-9	i	-7
O=C(Nc1ccccc1)Nc1ccccn1	-3	-3	11	7	i	-19
CC1(C)CC(=O)c2cc(OCC(=O)N3CCN(c4ccccc4F)CC3)ccc2O1	-2	0	4	6	+	9
CCc1cc(=O)oc2cc(OS(C)(=O)=O)ccc12	-3	0	-4	9	+	-7
SMILES	IMP-1 inhibitor	VIM-2 inhibitor	proCasp3 act	procasp7 counter	Neddylation inh	PolyA inhibitor
CCOc1ccc2c(c1)N(C(=O)CN1C(=O)CCC1=O)C(C)(C)C=C2C	-3	-2	-3	3	i	15
CC(=O)N1CCN(c2ccc(NC(=O)c3ccc4c(c3)OCCO4)cc2)CC1	0	-2	-3	-1	i	-12
Cc1ccc(S(=O)(=O)Nc2nc3ccccc3nc2NCC2CCCO2)c(C)c1 (stereo unspecified)	-3	-1	5	0	+	4
CCNC(=O)NC(=O)COC(=O)c1ccccc1SCC(=O)NC(=O)NCC	4	11*	-30	-24	x	0
O=C(N/N=C/c1sc(N2CCOCC2)nc1-c1ccccc1)c1cccc(S(=O)(=O)N2CCOCC2)c1	-1	-1	2	-9	+	4
CNc1ncc(Cc2ccccc2)s1	40*	0	-3	-4	i	9
Cc1ccc(C)c(OCC(=O)N/N=C/c2c(C)nn(-c3ccccc3)c2Cl)c1C	-3	0	-3	10	i	13
c1ccc(-c2nc(N3CCCCCC3)c3ccccc3n2)nc1	5.8*	3	-1	-1	i	-11
COc1ccc(CNC2CCCc3ccccc32)c(OC)c1 (stereo unspecified)	-3	0	x	x	i	2
COc1ccccc1OCC(=O)Nc1nc2c(s1)CCCC2	0	0	0	-7	i	-24
CC(C)c1ccc2oc(=O)cc(CN3CCN(c4ccccc4)CC3)c2c1	-2	-2	-8	-5	i	-13
CC(C)CCNC(=O)CN(Cc1ccco1)C(=O)c1snc(C(N)=O)c1N	-4	-5	-1	-5	i	-4
CC1(C)C(C#N)=C(N)Oc2c1c(=O)oc1ccccc21	4.9*	1	0	1	i	4
COc1ccc(CCn2c(=N)c(C(=O)NCC3CCCO3)cc3c(=O)n4ccccc4nc32)cc1 (stereo unspecified)	-1	5	-1	-5	i	-8
CCc1nc(SCC(=O)N2CCN(C(=O)c3ccco3)CC2)c2c3c(sc2n1)CCCC3	-2	9.7*	12	-2	i	-8
COc1ccccc1NC(=O)Cn1c([N+](=O)[O-])cnc1C	1	0	4	5	i	21
Cc1cc(C)c2c(c1)C1C=CCC1C(c1ccc(S(=O)(=O)N3CCOCC3)cc1)N2 (stereo unspecified)	5.8*	-1	1	-6	i	23
Cc1ccc(NC(=O)c2cnccn2)c(Br)c1	0	1	8	3	i	-24
Cc1ccsc1C(=O)Nc1ccc(O)c(-c2nc3ccccc3s2)c1	-1	-1	10	9	i	10
COc1ccccc1-c1cc(C(F)(F)F)nc(N2CCCCC2)n1	1	-6	2	0	i	-15
Cc1c(C)c2ccc(OCC(=O)Nc3ccc(S(N)(=O)=O)cc3)c(C)c2oc1=O	-1	7.8*	-2	-3	i	-6
Cn1cccc1C(=O)NCC(c1ccc(F)cc1)N1CCOCC1 (stereo unspecified)	-2	-4	-1	0	i	-4
COC(=O)C1CCN(C(=O)COC(=O)c2oc3ccc(OC)cc3c2C)CC1	-1	1	-2	-2	+	13
O=C(Nc1cccc2nsnc12)c1ccc2c(c1)OCCO2	-1	0	-20	-11	+	1
COc1ccccc1CN1CC(C(=O)NCCN2CCNC2=O)CCC1=O (stereo unspecified)	-1	-1	1	9	i	33

High-throughput results: PubChem BioAssay, several laboratories
